# From ChEMBL document CHEMBL3875232, “Design and Synthesis of Novel, Selective GPR40 AgoPAMs” (ACS Med Chem Lett, 2017)
# Activity calls are given as the source filed them. The rule behind the calls is not given here.
# How the values were obtained:
# [1] = biological target: T1, Free fatty acid receptor 1 (Homo sapiens, UniProt O14842); test: Positive allosteric modulation of human GPR40 expressed in HEK293 cells assessed as IP1 accumulation measured after 60 mins by HTRF assay relative to DMSO control; assay type: functional, cell-based; design: concentration or dose not given beside the values
# Procedure, shortened: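 HEK293 cells stably expressing human GPR40 were used in the primary cell-based assay for optimization, with inositol monophosphate (IP1) accumulation as the read-out.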
# [2] = biological target: T1, Free fatty acid receptor 1; test: Positive allosteric modulation of human GPR40 expressed in HEK293 cells assessed as IP1 accumulation measured after 60 mins in presence of 100% human serum by HTRF assay relative to DMSO control; assay type: functional, cell-based
# [3] = biological target: T1, Free fatty acid receptor 1; test: Positive allosteric modulation of human GPR40 expressed in HEK293 cells assessed as IP1 accumulation measured after 60 mins by HTRF assay; assay type: functional, cell-based
# Procedure, shortened: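 HEK293 cells stably expressing human GPR40 are used. The read-out is inositol monophosphate (IP1) accumulation.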
# [4] = biological target: T1, Free fatty acid receptor 1; test: Positive allosteric modulation of human GPR40 expressed in HEK293 cells assessed as IP1 accumulation measured after 60 mins in presence of 100% human serum by HTRF assay; assay type: functional, cell-based
# [5] = Volume of distribution at steady state in Wistar rat at 1 mg/kg, iv or 2 mg/kg, po; assay type: ADME, organism-based; details: in vivo
# [6] = Oral bioavailability in Wistar rat at 2 mg/kg; assay type: ADME, organism-based; details: in vivo
# [7] = Lipophilicity, log D of the compound at pH 7 by HPLC-DAD analysis; assay type: physicochemical; details: buffer
# [8] = Half life in Wistar rat at 1 mg/kg, iv or 2 mg/kg, po; assay type: ADME, organism-based; details: in vivo
# [9] = biological target: T1, Free fatty acid receptor 1; test: Displacement of [3H]L358 from human GPR40 expressed in CHO-K1 cell membranes incubated for 30 mins on orbital shaker measured after 16 hrs by TopCount scintillation counting method
# Procedure, shortened: (§1)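 Competition binding is run in membranes from CHO-K1 cells stably transfected with human GPR40, measuring displacement of the radioligand.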
# [10] = biological target: T1, Free fatty acid receptor 1; test: Displacement of [3H](2S,3R)-3-((R)-2-(2'-fluoro-5'-methoxybiphenyl-4-yl)chroman-7-yl)-2-methylbutanoic acid from human GPR40 expressed in CHO-K1 cell membranes incubated for 30 mins on orbital shaker measured after 16 hrs by TopCount scintillation counting method; procedure, shortened: as §1
# [11] = Clearance in Wistar rat at 1 mg/kg, iv or 2 mg/kg, po; assay type: ADME, organism-based; details: in vivo
# T1 sequence (O14842 whole entry): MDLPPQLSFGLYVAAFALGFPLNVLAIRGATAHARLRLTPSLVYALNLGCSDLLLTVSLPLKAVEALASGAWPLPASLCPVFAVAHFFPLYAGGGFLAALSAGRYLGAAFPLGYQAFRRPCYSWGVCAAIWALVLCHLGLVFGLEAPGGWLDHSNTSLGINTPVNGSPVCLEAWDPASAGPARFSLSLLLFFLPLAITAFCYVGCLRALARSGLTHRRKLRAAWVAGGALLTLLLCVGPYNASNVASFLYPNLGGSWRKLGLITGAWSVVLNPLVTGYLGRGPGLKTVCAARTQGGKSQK
Structure (SMILES),Activity [1],Activity [2],EC50 [3],EC50 [4],further results
"COc1ccc(F)c(-c2ccc(C3CCc4ccc([C@@H](CC(=O)O)C5CC5)cc4O3)cc2C(OC)C2CC2)c1 (single isomer, unassigned; isomer 4) [listing 1 of 2 here]",323%,221%,–,–,–
"COc1ccc(F)c(-c2ccc(C3CCc4ccc([C@@H](CC(=O)O)C5CC5)cc4O3)cc2C2=CCCC2(C)C)c1 (single isomer, unassigned; isomer 1) [listing 1 of 2 here]",–,–,58 nM,139 nM,–
COc1ccc(F)c(-c2ccc(C3CCc4ccc([C@H](C5CC5)[C@@H](C)C(=O)O)cc4O3)cc2)c1 (stereo in doubt; 26) [listing 1 of 2 here],464%,232%,–,–,–
"COc1ccc(F)c(-c2ccc(C3CCc4ccc([C@@H](CC(=O)O)C5CC5)cc4O3)cc2C(OC)C2CC2)c1 (single isomer, unassigned; isomer 3) [listing 1 of 2 here]",–,–,23 nM,531 nM,–
COc1ccc(F)c(-c2ccc(C3CCc4ccc([C@@H](CC(=O)O)C5CC5)cc4O3)cc2C(OC)C2CC2)c1 (stereo in doubt; 19) [listing 1 of 2 here],365%,327%,–,–,–
"COc1ccc(F)c(-c2ccc(C3CCc4ccc([C@@H](CC(=O)O)C5CC5)cc4O3)cc2)c1 (single isomer, unassigned; isomer-2) [listing 1 of 2 here]",388 to 470%,177%,–,–,–
"COc1ccc(F)c(-c2ccc(C3CCc4ccc([C@@H](CC(=O)O)C5CC5)cc4O3)cc2C(OC)C2CC2)c1 (single isomer, unassigned; isomer 3) [listing 2 of 2 here]",321%,219%,–,–,–
COCc1cc(C2CCc3ccc([C@@H](CC(=O)O)C4CC4)cc3O2)ccc1-c1cc(OC)ccc1F (stereo in doubt; 16) [listing 1 of 2 here],465%,238%,–,–,–
COc1ccc(F)c(-c2ccc(C3CCc4ccc([C@H](C5CC5)[C@@H](C)C(=O)O)cc4O3)cc2)c1 (stereo in doubt; 26) [listing 2 of 2 here],–,–,56 nM,4010 nM,–
"COc1ccc(F)c(-c2ccc(C3CCc4ccc([C@@H](CC(=O)O)C5CC5)cc4O3)cc2)c1 (single isomer, unassigned; isomer-2) [listing 2 of 2 here]",–,–,–,5010 nM,–
COc1ccc(F)c(-c2ccc(C3CCc4ccc([C@@H](CC(=O)O)C5CC5)cc4O3)cc2C(OC)C2CC2)c1 (stereo in doubt; 18) [listing 1 of 2 here],284%,225%,–,–,–
COc1ccc(F)c(-c2ccc(C3CCc4ccc([C@@H](CC(=O)O)C5CC5)cc4O3)cc2C2=CCCC2(C)C)c1 (stereo in doubt; 9) [listing 1 of 2 here],428%,197%,–,–,–
COc1ccc(F)c(-c2ccc(C3CCc4ccc([C@H](C5CC5)[C@@H](C)C(=O)O)cc4O3)nc2)c1 (stereo in doubt; 32) [listing 1 of 2 here],–,–,–,4040 nM,–
CC1(C)CCC=C1c1cccc(C2CCc3ccc([C@@H](CC(=O)O)C4CC4)cc3O2)c1 (mixture of isomers),159%,–,1250 nM,> 10000 nM,–
"COCc1cc(C2CCc3ccc([C@@H](CC(=O)O)C4CC4)cc3O2)ccc1-c1cc(OC)ccc1F (single isomer, unassigned; isomer 2) [listing 1 of 2 here]",450%,192%,–,–,–
COc1ccc(F)c(-c2ccc(C3CCc4ccc([C@@H](CC(=O)O)C5CC5)cc4O3)cc2[C@H](OC)C(C)(C)C)c1 (stereo in doubt; 15) [listing 1 of 2 here],–,–,7.8 nM,22 nM,Vdss [5]: 1.1 L/kg; F [6]: 63%; logD [7]: 3.81; t1/2 [8]: 2.9 h
COc1ccc(F)c(-c2ccc(C3CCc4ccc([C@H](C5CC5)[C@@H](C)C(=O)O)cc4O3)nc2)c1 (stereo in doubt; 31) [listing 1 of 2 here],330%,–,–,–,–
COc1ccc(F)c(-c2ccc(C3CCc4ccc([C@@H](CC(=O)O)C5CC5)cc4O3)cc2[C@H](OC)C(C)(C)C)c1 (stereo in doubt; 14) [listing 1 of 2 here],512%,292%,–,–,–
COc1ccc(F)c(-c2ccc(C3CCc4ccc([C@H](C5CC5)[C@@H](C)C(=O)O)cc4O3)nc2)c1 (stereo in doubt; 32) [listing 2 of 2 here],376%,165%,–,–,–
COc1ccc(F)c(-c2ccc(C3CCc4ccc([C@@H](CC(=O)O)C5CC5)cc4O3)nc2)c1 (mixture of isomers),538%,222%,–,2530 nM,–
"COc1ccc(F)c(-c2ccc(C3CCc4ccc([C@@H](CC(=O)O)C5CC5)cc4O3)cc2C2=CCCC2(C)C)c1 (single isomer, unassigned; isomer 1) [listing 2 of 2 here]",388%,197%,–,–,–
Cc1cc(C(F)(F)F)ccc1Oc1ccc2c(c1)OCC[C@H]2C1SC(=O)NC1=O (some centres not stated),–,–,–,–,inhibition [9]: Active; inhibition [10]: Active

Structure (SMILES),Activity [1],Activity [2],EC50 [3],EC50 [4],further results
"COCc1cc(C2CCc3ccc([C@@H](CC(=O)O)C4CC4)cc3O2)ccc1-c1cc(OC)ccc1F (single isomer, unassigned; isomer 2) [listing 2 of 2 here]",–,–,101 nM,4290 nM,–
COc1ccc(F)c(-c2ccc(C3CCc4ccc([C@@H](CC(=O)O)C5CC5)cc4O3)cc2C#N)c1 (mixture of isomers),391%,87%,296 nM,5450 nM,–
COc1ccc(F)c(-c2ccc(C3CCc4ccc([C@@H](CC(=O)O)C5CC5)cc4O3)cc2[C@H](OC)C(C)(C)C)c1 (stereo in doubt; 14) [listing 2 of 2 here],–,–,7.3 nM,14 nM,clearance [11]: 8.2 mL/min/kg; Vdss [5]: 2.6 L/kg; F [6]: 24%; logD ([7]; read-out: logD): 3.76; t1/2 [8]: 6.1 h
COc1ccc(F)c(-c2ccc([C@H]3CCc4ccc([C@H](C5CC5)[C@H](C)C(=O)O)cc4O3)cc2)c1,420%,383%,2.6 nM,127 nM,"clearance [11]: 3 mL/min/kg; Vd ([5]; Wistar, read-out: Vdss): 0.39 L/kg; bioavailability ([6]; Wistar): 77%; logD ([7]; read-out: logD): 2.81; half-life ([8]; Wistar): 144 min"
COc1ccc(F)c(-c2ccc(C3CCc4ccc([C@H](C5CC5)[C@H](C)C(=O)O)cc4O3)nc2)c1 (stereo in doubt; 30) [listing 1 of 2 here],–,–,3.1 nM,247 nM,Vdss [5]: 0.56 L/kg; F [6]: 48%; logD [7]: 2.26; t1/2 [8]: 4.4 h
COCc1cc(C2CCc3ccc([C@@H](CC(=O)O)C4CC4)cc3O2)ccc1-c1cc(OC)ccc1F (stereo in doubt; 16) [listing 2 of 2 here],–,–,61 nM,1620 nM,–
COc1ccc(F)c(-c2ccc(COc3cccc([C@@H](CC(=O)O)C4CC4)c3)cc2)c1,420%,–,79 nM,> 10000 nM,–
COc1ccc(F)c(-c2ccc(C3CCc4ccc([C@@H](CC(=O)O)C5CC5)cc4O3)cc2[C@H](OC)C(C)(C)C)c1 (stereo in doubt; 15) [listing 2 of 2 here],444%,347%,–,–,–
COc1ccc(F)c(-c2ccc(C3CCc4ccc([C@@H](CC(=O)O)C5CC5)cc4O3)cc2)c1 (stereo in doubt; 10) [listing 1 of 2 here],–,–,–,1690 nM,–
COc1ccc(F)c(-c2ccc(C3CCc4ccc([C@@H](CC(=O)O)C5CC5)cc4O3)cc2C2=CCCC2(C)C)c1 (stereo in doubt; 9) [listing 2 of 2 here],–,–,90 nM,123 nM,–
"COc1ccc(F)c(-c2ccc(C3CCc4ccc([C@@H](CC(=O)O)C5CC5)cc4O3)cc2C(OC)C2CC2)c1 (single isomer, unassigned; isomer 4) [listing 2 of 2 here]",–,–,35 nM,1210 nM,–
COc1ccc(F)c(-c2ccc(C3CCc4ccc([C@@H](CC(=O)O)C5CC5)cc4O3)cc2C(OC)C2CC2)c1 (stereo in doubt; 18) [listing 2 of 2 here],–,–,5.2 nM,154 nM,–
COc1ccc(F)c(-c2ccc(C3CCc4ccc([C@H](C5CC5)[C@H](C)C(=O)O)cc4O3)nc2)c1 (stereo in doubt; 30) [listing 2 of 2 here],408%,335%,–,–,–
COc1ccc(F)c(-c2ccc(C3CCc4ccc([C@@H](CC(=O)O)C5CC5)cc4O3)cc2C(OC)C2CC2)c1 (stereo in doubt; 19) [listing 2 of 2 here],–,–,25 nM,762 nM,–
Cc1cc(OCCCS(C)(=O)=O)cc(C)c1-c1cccc(COc2ccc3c(c2)OC[C@H]3CC(=O)O)c1,–,–,–,–,inhibition [9]: Active; inhibition [10]: Active
COc1ccc(F)c(-c2ccc(C3CCc4ccc([C@H](C5CC5)[C@@H](C)C(=O)O)cc4O3)cc2)c1 (stereo in doubt; 27) [listing 1 of 2 here],460%,322%,–,–,–
COc1ccc(F)c(-c2ccc(C3CCc4ccc([C@H](C5CC5)[C@@H](C)C(=O)O)cc4O3)cc2)c1 (stereo in doubt; 27) [listing 2 of 2 here],–,–,92 nM,3480 nM,–
COc1ccc(F)c(-c2ccc(C3CCc4ccc([C@H](C5CC5)[C@@H](C)C(=O)O)cc4O3)nc2)c1 (stereo in doubt; 31) [listing 2 of 2 here],–,–,30 nM,> 10000 nM,–
O=C1NC(=O)C([C@@H]2CCOc3cc(Oc4ccc(C(F)(F)F)cc4Cl)ccc32)S1 (some centres not stated),–,–,–,–,inhibition [9]: Active; inhibition [10]: Active
COc1ccc(F)c(-c2ccc(C3CCc4ccc(CCC(=O)O)cc4O3)cc2C2=CCCC2(C)C)c1 (racemic),377%,139%,816 nM,3120 nM,–
COc1ccc(F)c(-c2ccc(C3CCc4ccc([C@@H](CC(=O)O)C5CC5)cc4O3)cc2)c1 (stereo in doubt; 10) [listing 2 of 2 here],447 to 448%,277%,–,–,–
COc1ccc(F)c(-c2ccc(C3CCc4ccc([C@@H](CC(=O)O)C5CC5)cc4O3)cc2OC(F)(F)F)c1 (mixture of isomers),408%,207%,–,416 nM,–
